Data published in article PMC3848259 (Cellular signalling, 2013).
Entries after “also recorded” stand apart in the source; their conditions may differ.

Tests used:
RGS4-Gαo binding [1] = molecular target: T1, RGS4-Gαo binding (Rattus norvegicus, UniProt P49799); experiment: Flow Cytometry Protein Interaction Assay; details: read-out: FCPIA IC50, compounds 100 nM-100 μM, three independent experiments
T1 sequence (P49799 52-205 limits assumed): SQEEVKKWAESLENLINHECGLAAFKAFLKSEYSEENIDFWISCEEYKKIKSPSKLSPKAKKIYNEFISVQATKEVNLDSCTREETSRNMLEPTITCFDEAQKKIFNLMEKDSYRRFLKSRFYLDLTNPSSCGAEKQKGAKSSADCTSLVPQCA
Method in brief: (§1)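 Multiplexed bead assay: biotinylated MBP-Δ51 RGS4, cysteine-free Δ51 RGS4 (seven RGS-box Cys→Ala) and His-tagged RGS8 (61–198) on separate streptavidin Luminex bead sets. Buffer 50 mM HEPES pH 7.4, 100 mM NaCl, 0.1% lubrol, 1% BSA. Test compound (100 nM–100 μM) for 15 min at RT. AlexaFluor532-Gαo (30 nM final) with GDP·AlF4 and 1 mM MgCl for 30 min at RT. Read by flow cytometry; nonlinear regression.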

[2] = molecular target: T2, RGS4 stimulation of Gαi1 (R178M/A326S) GTP hydrolysis (Rattus norvegicus, UniProt P49799); experiment: Receptor-independent steady-state GTPase acceleration protein assay; format: biochemical; details: read-out: SS-GAP IC50; 200 nM Δ51 RGS4-MBP, 6 μM Gαi1 (R178M/A326S), 300 μM GTP
T2 sequence (P49799 52-205): T1 sequence (P49799 52-205 limits assumed)
Method in brief: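 Receptor-independent GTPase: Δ51 RGS4 (residues 52-205)-MBP with His-tagged Gαi1 R178M/A326S. Buffer: 50 mM HEPES pH 7.4, 100 mM NaCl, 0.01% Lubrol, 5 mM MgCl, 10 μg/mL BSA. Test compound in half-log steps, 100 nM–100 μM. Started with GTP; 120 min at room temperature. Quenched with HCl/malachite green plus citrate stabiliser, 20 min, then A630. IC50 by nonlinear regression; three independent experiments, duplicate wells.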

[3] = tested on: RGS4 in HEK293-FlpIn-TREx/M3R/RGS4 cells; experiment: Cell-based calcium signaling assay in M3-R4 cells; set-up: species or system human; details: read-out: Cellular Activity IC50, Dox treated, carbachol-stimulated calcium
RGS4-Gαo binding [4] = molecular target: T1, RGS4-Gαo binding; experiment: FCPIA reversibility; details: 100 μM compound; for inhibition of RGS4-G-protein binding: FCPIA; for reversibility of RGS4 inhibition: beads washed three times, ten minute washing period
Method in brief: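 Biotinylated RGS4 on streptavidin Luminex beads preincubated 30 min at room temperature with 100 μM test compound or DMSO, then washed three times in 50 mM HEPES pH 7.4/100 mM NaCl/0.1% lubrol/1% BSA. Beads split: one set re-dosed with 100 μM compound, other DMSO. Each then mixed with AlexaFluor 532-Gαo (30 nM final) plus GDP·AlF4/1 mM MgCl. Binding read by flow cytometry. Three independent experiments.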

RGS7 = molecular target: T3, RGS7 (Homo sapiens, UniProt P49802); experiment: Multiplexed FCPIA, RGS7; format: binding; details: 100 nM to 100 μM, RGS7 lacks cysteine residues
T3 sequence (P49802 333-448 limits assumed): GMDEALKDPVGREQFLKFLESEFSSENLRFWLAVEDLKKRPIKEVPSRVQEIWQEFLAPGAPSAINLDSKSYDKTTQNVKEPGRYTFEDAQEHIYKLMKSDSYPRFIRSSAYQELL

RGS19 = molecular target: T4, RGS19 (Homo sapiens, UniProt P49795); experiment: Multiplexed FCPIA, RGS19; format: binding; details: 100 nM to 100 μM
T4 sequence (P49795 1-206 limits assumed): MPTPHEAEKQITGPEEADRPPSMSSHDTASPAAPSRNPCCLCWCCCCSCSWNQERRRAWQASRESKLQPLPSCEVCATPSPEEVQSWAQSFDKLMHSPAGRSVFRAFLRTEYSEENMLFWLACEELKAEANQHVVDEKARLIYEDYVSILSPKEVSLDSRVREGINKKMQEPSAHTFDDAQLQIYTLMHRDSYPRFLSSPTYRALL
Method in brief: (§2)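 Biotinylated RGS proteins (RGS16 full-length, RGS19 ΔC11, both MBP fusions) were each coupled to separate streptavidin Luminex bead sets and pooled per well. Buffer: 50 mM HEPES pH 7.4, 100 mM NaCl, 0.1% lubrol, 1% BSA. Test compound (100 nM–100 μM) or DMSO added for 15 min at room temperature. AlexaFluor 532-Gαo (30 nM final) with GDP·AlF4/1 mM MgCl added for 30 min. Flow-cytometric binding read; nonlinear regression.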

RGS16 = molecular target: T5, RGS16 (Homo sapiens, UniProt O15492); experiment: Multiplexed FCPIA, RGS16; format: binding; details: 100 nM to 100 μM
T5 sequence (O15492 1-202): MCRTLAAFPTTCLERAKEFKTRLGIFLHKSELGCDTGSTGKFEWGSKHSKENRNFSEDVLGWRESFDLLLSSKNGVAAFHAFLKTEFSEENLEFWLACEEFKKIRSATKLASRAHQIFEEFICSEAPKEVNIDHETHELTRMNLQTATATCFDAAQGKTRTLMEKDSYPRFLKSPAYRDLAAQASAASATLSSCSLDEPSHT
Method in brief: as §2

RGS4 (-Cys) = RGS4 (-Cys) (Homo sapiens, UniProt P49798, C132A/C148A/C183A/C197A/C204A/C71A/C95A); experiment: Multiplexed FCPIA, RGS4 lacking cysteines; format: binding
RGS4 (-Cys), sequence (P49798 52-205 C71A/C95A/C132A/C148A/C183A/C197A/C204A limits assumed, species assumed): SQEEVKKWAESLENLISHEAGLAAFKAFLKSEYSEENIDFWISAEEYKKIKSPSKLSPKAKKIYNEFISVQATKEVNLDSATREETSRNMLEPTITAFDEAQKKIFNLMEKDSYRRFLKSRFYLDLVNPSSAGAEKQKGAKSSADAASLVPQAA
Method in brief: as §1

RGS8 = molecular target: T6, RGS8 (Homo sapiens, UniProt P57771); experiment: Multiplexed FCPIA, RGS8; format: binding
T6 sequence (P57771 61-198 isoform P57771-2): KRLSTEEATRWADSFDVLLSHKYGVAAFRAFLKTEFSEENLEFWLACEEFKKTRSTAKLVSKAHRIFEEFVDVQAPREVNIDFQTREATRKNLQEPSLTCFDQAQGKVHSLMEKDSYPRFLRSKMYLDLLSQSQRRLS
Method in brief: as §1

| activity against RGS16 (RGS16) | Structure (SMILES) | IC50 (RGS4-Gαo binding [1]) [µM] | IC50 [2] [µM] | IC50 [3] [µM] | inhibition of RGS4-G-protein binding (RGS4-Gαo binding [4]) | reversibility of RGS4 inhibition (RGS4-Gαo binding [4]) | activity towards RGS7 (RGS7) | potency difference RGS4 versus RGS19 (RGS19) [fold] | Inhibition of Gα binding to RGS4 (-Cys) (RGS4 (-Cys)) | Inhibition of Gα binding to RGS8 (RGS8) |
| --- | --- | --- | --- | --- | --- | --- | --- | --- | --- | --- |
|  | Cc1ccc(/C=C2\C(=O)NC(=S)N(c3ccc(F)cc3)C2=O)s1 [CID 1389577] | 18.3 | 10.9 | 15 | greater than 85% | more than 50% | showed activity towards RGS7; also recorded: activity was observed |  |  |  |
|  | COc1ccc(NC(=O)/C(Cl)=C(/Cl)[S+]([O-])Cc2ccccc2)cn1 (stereo not drawn) [CID 1472216] | 1.7 ± 0.5 | 1.6 ± 0.4 |  |  |  |  |  |  |  |
|  | CN1C(=O)/C(=C\c2ccc(Br)s2)C(=O)NC1=S [CID 1777233] | 15.3 | 9.4 | 20 | greater than 85% | more than 50% |  | 2 |  |  |
|  | O=C1NC(=S)N(c2ccccc2F)C(=O)/C1=C\c1cccs1 [CID 1905297] | 27.9 | 35.6 | 23.8 | greater than 85% | more than 50% |  |  |  |  |
| activity was observed | O=C1N=c2ccccc2=C1c1c(O)n(-c2cccc(F)c2)[nH]c1=O [CID 5428579] | 8.2 | 55.8 | 35.5 | greater than 85% | more than 50% | showed activity towards RGS7; also recorded: activity was observed |  |  |  |
|  | Br.CCCN1CCc2cc(O)cc3c2[C@H]1Cc1ccc(O)c(O)c1-3 [CID 10069059] |  |  |  |  |  |  |  | Inhibition of Gα binding to RGS4 (-Cys) or RGS8 occurred | Inhibition of Gα binding to RGS4 (-Cys) or RGS8 occurred |
|  | Br.CN1CCc2cc(O)cc3c2[C@H]1Cc1ccc(O)c(O)c1-3 [CID 11957531] |  |  |  |  |  |  |  | Inhibition of Gα binding to RGS4 (-Cys) or RGS8 occurred | Inhibition of Gα binding to RGS4 (-Cys) or RGS8 occurred |
